M4 antag = CHRM4 antagonism in calcium assay; P08173; CHO-hM4 cells, ACh EC80, Fluo-8 calcium fluorescence; inhibition, % at 3 µM; 360,000 tested, 0.73% active; AID 624125;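 active = inhibition above its plate's cutoff, the mean inhibition of sample wells plus 3 SD, cut at about 27% in these data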
M4 PAM = CHRM4 positive allosteric modulation; P08173; CHO-K1 hM4/Gqi5, Fluo-8 calcium fluorescence, ACh EC20; 0% = ACh EC20, 100% = maximal ACh; activation, % at 3 µM; 360,000 tested, 0.4% active;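 active = activation above its plate's cutoff, the mean activation of sample wells plus 3 SD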
CHRM5 PAM = potentiates acetylcholine response at human M5 receptor; P08912; CHO-K1 hM5, Fluo-8 calcium, ACh EC20 PAM; 0% = ACh EC20, 100% = ACh EC100; activation, % at 3 µM; 360,000 tested, 0.3% active; AID 624038;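 active = activation above the run cutoff, the mean activation of all test compounds plus 3 SD, cut at about 18% in these data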
Target sequence (P08912 whole entry, looked up): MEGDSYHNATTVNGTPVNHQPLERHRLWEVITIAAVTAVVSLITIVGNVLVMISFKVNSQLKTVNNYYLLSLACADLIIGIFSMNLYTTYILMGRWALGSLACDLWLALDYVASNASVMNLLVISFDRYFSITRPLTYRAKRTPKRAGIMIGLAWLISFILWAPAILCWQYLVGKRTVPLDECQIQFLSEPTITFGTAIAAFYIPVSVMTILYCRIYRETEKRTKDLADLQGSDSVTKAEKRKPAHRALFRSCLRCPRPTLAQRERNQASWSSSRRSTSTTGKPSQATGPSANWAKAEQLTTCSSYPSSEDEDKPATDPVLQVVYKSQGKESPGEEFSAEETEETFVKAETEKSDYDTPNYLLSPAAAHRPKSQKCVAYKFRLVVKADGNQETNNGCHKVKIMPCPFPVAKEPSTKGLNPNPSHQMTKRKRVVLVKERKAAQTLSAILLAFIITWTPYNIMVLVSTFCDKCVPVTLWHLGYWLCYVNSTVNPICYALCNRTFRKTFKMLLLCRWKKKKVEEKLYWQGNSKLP
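Probe or stimulus: acetylcholine, EC20 level; Assay system: human M5 receptor in CHO-K1 cells; Schedule: compound preincubation 140 s before EC20 acetylcholine addition; Technique: intracellular calcium via Fluo-8 fluorescence; Dosing: single-point, 3 µM nominal; Read-out basis: percent activation from peak-over-basal fluorescence ratio, scaled EC20-to-EC100 acetylcholine; Repeats: one well per compound, no replicates.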
CHRM4 agonist = CHRM4 agonism in calcium assay. activation, % at 3 µM. AID 624127. CHO-K1 hM4/Gqi5, Fluo-8 calcium fluorescence; vehicle 0%, full acetylcholine response 100%. P08173. 360,000 tested, 0.14% active;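 active = activation above the run mean over all test wells plus 3 SD, cut at about 32% in these data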;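 note: peak over basal fluorescence ratio per well then scaled between controls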
M5 ag = agonists of human muscarinic M5 receptor (CHRM5); P08912; CHO-K1 hM5 cells, Fluo-8 calcium fluorescence; 0% DMSO wells, 100% maximal acetylcholine response; activation, % at 3 µM; 360,000 tested, 0.19% active; AID 624037;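 active = activation above the run's mean over test compounds plus 3 SD, cut at about 23% in these data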;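 note: signal is peak over basal fluorescence ratio across the kinetic read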
CHRM5 antagonist = blocks acetylcholine activation of human M5 receptor | P08912 | CHO-hM5 cells, Fluo-8 calcium fluorescence, ACh EC80 | inhibition, % at 3 µM | 360,000 tested, 0.59% active | AID 624040;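 active = inhibition above a per-plate cutoff, the mean of that plate's test compounds plus 3 SD, cut at about 27% in these data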
A number is an active result; n = inactive. In the library only some 1.8% were active in any assay of this set; here they are far more common.

SMILES	M4 antag	M4 PAM	CHRM5 PAM	CHRM4 agonist	M5 ag	CHRM5 antagonist
c1coc(C2=NC(c3ccco3)C(c3ccco3)N2)c1 (stereo unspecified)	n	n	n	n	n	n
Cc1ccc(Nc2ccc(NCc3ccccc3)nn2)cc1C	n	n	n	n	n	n
CCOC1=C2[C@H](c3ccccc3)N(S(=O)(=O)c3ccccc3)C[C@H]2n2c(=O)n(-c3ccccc3)c(=O)n2C1	n	n	n	n	n	n
COC(=O)c1cc(C(=O)OCC(=O)c2ccc[nH]2)cc([N+](=O)[O-])c1	n	n	n	n	n	n
COc1ccc(Oc2nc3c(c(=O)n(C)c(=O)n3C)n2Cc2ccccc2)cc1	n	30	n	n	n	n
O=C(c1[nH]c(C(F)(F)F)nc1-c1ccccc1)N1CCN(C/C=C/c2ccccc2)CC1	n	n	n	n	n	n
O=C(NN=C(c1ccccc1)c1ccccc1)C(CCl)C1CCCCC1 (stereo unspecified)	n	n	n	n	n	n
Cc1nc(C)c(-c2ccc(SCC(=O)Nc3ccc(C)c(Cl)c3)nn2)s1	n	n	n	n	n	n
O=C(C1=C(O)C(=O)N(CCOCCO)C1c1cccc([N+](=O)[O-])c1)c1cccs1 (stereo unspecified)	n	n	22	n	n	n
Nn1c(SCC(=O)NC2CCS(=O)(=O)C2)nnc1-c1ccco1 (stereo unspecified)	n	n	n	n	n	n
COc1ccc(/C=N/NC(=O)CCn2cnc(-c3ccccc3)c2-c2ccccc2)cc1	85	n	n	n	n	n
CCN1CCN(CNC(=O)c2cnccn2)CC1	n	n	21	n	n	n
CCSc1ccc(-c2nn(-c3ccccc3)cc2/C=C(/C#N)C(=O)NC)cc1	n	n	n	n	n	n
CC(=O)c1c(C)[nH]c(C(=O)OCCCCN2C(=O)c3ccccc3C2=O)c1C	n	n	n	n	n	31
Cc1cc(CN(C)C(=O)c2cc(COc3ccc4ncccc4c3)on2)on1	n	n	n	n	n	n
Cn1c2c(c(=O)n(C)c1=O)CN(Cc1ccccc1)CN2	n	n	n	n	n	n
COc1cccc(/C=C2\CCCCC2=O)c1	n	n	31	n	n	n
Cn1nnnc1SCCNCc1cc(Cl)ccc1OCc1ccccc1	n	n	n	n	n	n
CCOC(=O)/C(=C\c1cccnc1)C(=O)c1cc(C(C)=O)c(Nc2ccccc2)s1	45.8	n	n	n	n	n
OC[C@H]1O[C@@H](c2nc(-c3ccc4[nH]ccc4c3)no2)[C@H](O)[C@@H](O)[C@H]1O	n	16	n	n	n	n
COCCCNC(=O)c1cn(Cc2c(F)cccc2Cl)nn1	n	n	30	n	n	n
CN1CCN(C(c2ccccc2)c2ccccc2)CC1	57	n	n	n	n	83
CCc1nn(CC(=O)NCCCN2CCOCC2)c(=O)c2cc3c(OC)cccc3n12	n	n	n	n	n	n
CN(Cc1ccon1)C(=O)C1CCC(=O)N(Cc2ccc(Cl)cc2)C1 (stereo unspecified)	n	n	n	n	n	n
CCC1(c2ccc(F)cc2)NC(=O)N(CC(=O)c2cc(C)n(C3CC3)c2C)C1=O (stereo unspecified)	n	n	n	n	25.4	n
SMILES	M4 antag	M4 PAM	CHRM5 PAM	CHRM4 agonist	M5 ag	CHRM5 antagonist
O=C(OCn1ncc(Cl)c(Cl)c1=O)c1cccc(C(F)(F)F)c1	58.2	n	n	n	n	n
NC(Cc1ccc(Cl)cc1)c1csc(NC(=O)Nc2ccccc2)n1 (stereo unspecified)	27	n	n	n	n	n
O=C(CSc1nc(=O)[nH]c2c1CCCC2)Nc1ccc(F)cc1F	n	22	n	n	n	n
C=CCc1cc(C=O)cc(OC)c1OCc1ccc(C(=O)O)cc1	n	20.4	n	n	n	n
CCc1ccc(NC(=O)CSc2nc(=O)n(CCCN(C)C)c3c2CCC3)cc1	n	n	n	n	n	30.9
Cc1ccc(-c2nc(C=Nc3ccccc3)c(O)o2)cc1	n	n	n	n	n	n
Cc1sc2nc(CN(Cc3cccs3)C(=O)NC3CCCCC3)[nH]c(=O)c2c1C	n	n	29	n	n	n
CCc1nnc(NC(=O)c2ccc(COc3cccc(C)c3)o2)s1	n	n	n	n	n	n
CCOC(=O)N1CCN(C(=O)CSc2nnc(-c3ccccc3OC)o2)CC1	n	29.6	n	n	n	n
CCc1ccccc1NC(=O)c1onc(C)c1Cl	55.1	n	n	n	n	n
O=S(=O)(/C(=C\c1ccc(C(F)(F)F)cc1)c1nc2ccccc2[nH]1)c1ccccc1	44.1	n	n	n	n	n
Cc1cc2c(NCCc3ccccc3)ncnc2s1	n	n	n	n	n	n
Cc1ccc(C(=O)N/C(=C/c2cn(-c3ccccc3)nc2-c2ccccc2)C(=O)O)cc1	n	n	20	n	n	n
C=CCN1C(=O)/C(=C2/Sc3ccccc3N2CC)SC1=S	n	n	n	n	n	n
CCOC(=O)c1c(NC(=S)NC(C)=O)sc(C)c1C	n	32	18	n	n	n
Cc1ccc(CS(=O)(=O)CCC(=O)NCCC(C)C)cc1	n	33.9	n	n	n	n
COc1ccc(CCn2c(=O)[nH]c3cc(C(=O)NCCCN4CCOCC4)ccc3c2=O)cc1OC	n	n	n	n	n	n
Cc1ccc(C2N(C)c3ccccc3-c3nc4ccccc4n32)o1 (stereo unspecified)	n	n	n	n	n	n
CCCCOc1ccc(C(=O)O)cc1	n	n	n	n	n	n
Brc1ccc(OCc2ccccc2)c(CNCc2ccncc2)c1	29.4	n	n	n	n	n
O=C(NN=Cc1c(O)ccc2ccccc12)c1ccc2c(c1)OCO2	n	23.0	n	n	n	n
COc1ccc(N2C(=O)C(Cl)=C(Nc3ccc(OC)cc3OC)C2=O)cc1	n	n	19.2	n	n	n
S=C1NC[C@H](Cc2ccccc2)N1CC1CCN(CCCCc2ccccc2)CC1	27.5	n	n	n	n	n
CC(C)c1ccc2c(c1)C(N1CCN(C)CC1)Cc1cccnc1S2 (stereo unspecified)	n	n	n	n	n	n
